Source: ChEMBL document CHEMBL1130120, “N-arylpiperazinyl-N'-propylamino derivatives of heteroaryl amides as functional uroselective alpha 1-adrenoceptor antagonists” (J Med Chem, 1997)

What was measured:
[1] = molecular target: T1, Alpha-1A adrenergic receptor (Oryctolagus cuniculus, UniProt O02824); assay: Antagonistic activity against alpha 1A/1L receptor was assessed in a rabbit bladder neck functional assay; settings: read-out: pA2 (converted)
T1 sequence (O02824 whole entry): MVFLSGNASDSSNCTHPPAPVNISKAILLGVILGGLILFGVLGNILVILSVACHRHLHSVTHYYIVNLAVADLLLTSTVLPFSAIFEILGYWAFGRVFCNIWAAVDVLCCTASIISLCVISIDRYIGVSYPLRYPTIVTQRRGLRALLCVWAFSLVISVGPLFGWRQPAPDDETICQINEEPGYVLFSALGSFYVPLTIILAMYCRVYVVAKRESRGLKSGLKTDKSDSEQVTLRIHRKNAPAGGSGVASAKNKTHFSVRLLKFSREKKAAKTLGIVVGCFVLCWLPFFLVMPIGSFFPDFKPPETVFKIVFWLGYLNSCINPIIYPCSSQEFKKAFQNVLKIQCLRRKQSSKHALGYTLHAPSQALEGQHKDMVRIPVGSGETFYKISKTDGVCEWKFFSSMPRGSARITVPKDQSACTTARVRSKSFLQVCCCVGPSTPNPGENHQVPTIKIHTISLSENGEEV

[2] = molecular target: T2, Alpha-1A adrenergic receptor (Bos taurus, UniProt P18130); assay: In vitro for the displacement of [3H]prazosin binding to bovine Alpha-1A adrenergic receptor
T2 sequence (P18130 whole entry): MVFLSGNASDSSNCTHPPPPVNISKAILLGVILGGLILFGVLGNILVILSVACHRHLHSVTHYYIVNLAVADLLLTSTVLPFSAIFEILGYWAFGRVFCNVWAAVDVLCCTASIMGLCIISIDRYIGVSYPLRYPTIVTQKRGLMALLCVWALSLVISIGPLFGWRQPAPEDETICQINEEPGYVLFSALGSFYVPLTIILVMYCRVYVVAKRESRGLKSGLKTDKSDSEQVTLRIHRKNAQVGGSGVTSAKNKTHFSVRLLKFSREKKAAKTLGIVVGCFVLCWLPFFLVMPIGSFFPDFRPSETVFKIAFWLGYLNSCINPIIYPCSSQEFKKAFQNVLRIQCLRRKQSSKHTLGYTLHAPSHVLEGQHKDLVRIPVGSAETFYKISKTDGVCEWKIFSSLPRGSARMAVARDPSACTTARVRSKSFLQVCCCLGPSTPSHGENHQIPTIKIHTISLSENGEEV

[3] = molecular target: T3, Adrenergic receptor alpha-1 (Homo sapiens, UniProt P35348+P25100+P35368); assay: Activity against Alpha-1 adrenergic receptor subtypes of human prostate tissue; assay type: functional
T3 sequence (P35348 whole entry): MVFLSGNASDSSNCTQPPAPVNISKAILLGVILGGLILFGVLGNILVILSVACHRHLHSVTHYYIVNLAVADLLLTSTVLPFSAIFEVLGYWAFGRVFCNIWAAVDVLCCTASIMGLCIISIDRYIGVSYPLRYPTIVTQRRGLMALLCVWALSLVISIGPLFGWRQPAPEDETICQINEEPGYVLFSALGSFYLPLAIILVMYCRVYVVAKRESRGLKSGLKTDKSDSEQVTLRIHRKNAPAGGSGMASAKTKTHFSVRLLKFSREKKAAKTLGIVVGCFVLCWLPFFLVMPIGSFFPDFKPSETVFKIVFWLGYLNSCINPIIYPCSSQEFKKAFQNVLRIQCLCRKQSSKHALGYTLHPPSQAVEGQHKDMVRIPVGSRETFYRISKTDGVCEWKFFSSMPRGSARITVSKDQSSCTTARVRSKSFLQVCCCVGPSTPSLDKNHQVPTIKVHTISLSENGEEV
T3 sequence (P25100 whole entry): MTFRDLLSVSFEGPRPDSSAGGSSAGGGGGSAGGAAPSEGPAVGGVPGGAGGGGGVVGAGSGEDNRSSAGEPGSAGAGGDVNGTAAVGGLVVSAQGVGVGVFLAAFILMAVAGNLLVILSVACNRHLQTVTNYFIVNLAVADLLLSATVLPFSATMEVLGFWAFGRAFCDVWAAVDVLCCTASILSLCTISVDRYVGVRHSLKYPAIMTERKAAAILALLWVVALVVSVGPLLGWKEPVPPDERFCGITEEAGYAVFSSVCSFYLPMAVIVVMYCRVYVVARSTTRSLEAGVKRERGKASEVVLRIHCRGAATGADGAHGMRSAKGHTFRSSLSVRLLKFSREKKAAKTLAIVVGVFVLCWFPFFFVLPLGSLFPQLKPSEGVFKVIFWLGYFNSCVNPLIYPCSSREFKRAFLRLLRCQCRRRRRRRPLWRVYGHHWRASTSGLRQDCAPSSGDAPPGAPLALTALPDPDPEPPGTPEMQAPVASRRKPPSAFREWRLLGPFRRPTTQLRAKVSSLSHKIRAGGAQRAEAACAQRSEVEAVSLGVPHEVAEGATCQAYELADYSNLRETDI
T3 sequence (P35368 whole entry): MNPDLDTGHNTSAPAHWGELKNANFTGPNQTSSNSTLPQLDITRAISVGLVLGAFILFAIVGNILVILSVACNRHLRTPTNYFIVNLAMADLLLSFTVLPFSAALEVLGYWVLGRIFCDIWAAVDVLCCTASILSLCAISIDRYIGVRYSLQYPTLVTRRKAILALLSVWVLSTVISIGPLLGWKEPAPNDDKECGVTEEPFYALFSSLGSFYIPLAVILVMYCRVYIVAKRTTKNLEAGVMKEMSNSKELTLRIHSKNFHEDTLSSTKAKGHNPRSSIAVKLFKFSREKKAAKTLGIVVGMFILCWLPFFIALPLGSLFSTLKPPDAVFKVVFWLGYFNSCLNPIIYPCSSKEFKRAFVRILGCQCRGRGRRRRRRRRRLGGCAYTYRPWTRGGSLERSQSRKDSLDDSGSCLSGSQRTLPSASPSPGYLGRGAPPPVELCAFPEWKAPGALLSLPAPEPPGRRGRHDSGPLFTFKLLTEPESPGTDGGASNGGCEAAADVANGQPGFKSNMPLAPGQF
Procedure, shortened: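 Isolated smooth-muscle tissue with cumulative norepinephrine concentration–effect curves (rat aorta, human lower urinary tract). Affinity obtained by full Schild regression for some antagonists. Competitive, reversible interaction at a single subtype assumed.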

[4] = molecular target: T4, Alpha-1D adrenergic receptor (Rattus norvegicus, UniProt P23944); assay: Antagonistic activity against rat aorta for affinity estimates representative of the Alpha-1D adrenergic receptor; assay type: functional, tissue-based; settings: read-out: pA2 (converted)
T4 sequence (P23944 whole entry): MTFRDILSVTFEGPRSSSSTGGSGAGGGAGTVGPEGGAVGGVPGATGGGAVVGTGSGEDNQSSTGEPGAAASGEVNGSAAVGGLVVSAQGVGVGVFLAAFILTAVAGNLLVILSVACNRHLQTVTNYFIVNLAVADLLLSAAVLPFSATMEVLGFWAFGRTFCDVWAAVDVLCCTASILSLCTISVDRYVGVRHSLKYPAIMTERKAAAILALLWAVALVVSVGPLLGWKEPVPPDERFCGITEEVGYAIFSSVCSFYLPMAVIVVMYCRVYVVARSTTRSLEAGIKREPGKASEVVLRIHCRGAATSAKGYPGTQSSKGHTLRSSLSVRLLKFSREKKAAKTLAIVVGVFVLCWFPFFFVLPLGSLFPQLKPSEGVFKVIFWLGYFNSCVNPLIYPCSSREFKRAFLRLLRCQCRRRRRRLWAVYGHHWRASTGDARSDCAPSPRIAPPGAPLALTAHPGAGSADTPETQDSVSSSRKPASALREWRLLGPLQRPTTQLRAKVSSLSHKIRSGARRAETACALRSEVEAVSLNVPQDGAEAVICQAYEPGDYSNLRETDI
Procedure, shortened: (§1)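 Isolated smooth-muscle tissue with cumulative norepinephrine concentration–effect curves (rat aorta, human lower urinary tract). Affinity obtained by full Schild regression for some antagonists. […] Competitive, reversible interaction at a single subtype assumed.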

[5] = molecular target: T5, 5-hydroxytryptamine receptor 1A (Mus musculus) (UniProt Q64264); assay: The compound's binding affinity against 5-hydroxytryptamine 1A receptor
T5 sequence (whole entry): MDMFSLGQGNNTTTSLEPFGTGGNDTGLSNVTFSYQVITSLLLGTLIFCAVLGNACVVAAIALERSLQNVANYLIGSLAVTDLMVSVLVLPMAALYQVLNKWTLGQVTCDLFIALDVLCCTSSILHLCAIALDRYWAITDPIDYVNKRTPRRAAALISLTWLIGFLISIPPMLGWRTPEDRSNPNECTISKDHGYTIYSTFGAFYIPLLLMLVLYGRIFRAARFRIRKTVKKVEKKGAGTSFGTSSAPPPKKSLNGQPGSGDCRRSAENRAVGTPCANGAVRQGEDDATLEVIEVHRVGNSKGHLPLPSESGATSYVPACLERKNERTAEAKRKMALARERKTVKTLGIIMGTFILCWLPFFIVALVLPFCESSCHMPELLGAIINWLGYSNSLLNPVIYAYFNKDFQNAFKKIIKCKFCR

D(2) dopamine receptor = D(2) dopamine receptor (Homo sapiens, UniProt P14416); assay: The compound's binding affinity against Dopamine receptor D2
D(2) dopamine receptor, sequence (P14416 whole entry): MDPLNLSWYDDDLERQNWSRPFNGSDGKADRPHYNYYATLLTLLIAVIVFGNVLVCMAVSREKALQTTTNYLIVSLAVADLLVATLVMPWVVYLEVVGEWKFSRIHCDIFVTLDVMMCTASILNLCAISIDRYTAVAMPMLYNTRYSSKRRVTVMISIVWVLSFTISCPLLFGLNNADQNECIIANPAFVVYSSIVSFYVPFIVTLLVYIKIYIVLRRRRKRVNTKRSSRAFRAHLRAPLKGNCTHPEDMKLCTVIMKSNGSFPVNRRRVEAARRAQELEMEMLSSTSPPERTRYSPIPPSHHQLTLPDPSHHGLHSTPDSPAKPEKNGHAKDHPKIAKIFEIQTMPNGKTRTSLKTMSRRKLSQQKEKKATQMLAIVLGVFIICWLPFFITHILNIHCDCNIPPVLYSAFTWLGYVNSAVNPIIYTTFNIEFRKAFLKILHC

[6] = molecular target: Adrenergic receptor alpha-1 (Homo sapiens) (UniProt P35348+P25100+P35368); assay: The compound was screened in vitro for functional activity against Alpha-1 adrenergic receptor subtypes of human prostate tissue; procedure, shortened: as §1
[7] = molecular target: T6, Alpha-2B adrenergic receptor (Rattus norvegicus, UniProt P19328); assay: The compound's binding affinity against Alpha-2B adrenergic receptor from rat kidney homogenate in the presence of phentolamine
T6 sequence (P19328 whole entry): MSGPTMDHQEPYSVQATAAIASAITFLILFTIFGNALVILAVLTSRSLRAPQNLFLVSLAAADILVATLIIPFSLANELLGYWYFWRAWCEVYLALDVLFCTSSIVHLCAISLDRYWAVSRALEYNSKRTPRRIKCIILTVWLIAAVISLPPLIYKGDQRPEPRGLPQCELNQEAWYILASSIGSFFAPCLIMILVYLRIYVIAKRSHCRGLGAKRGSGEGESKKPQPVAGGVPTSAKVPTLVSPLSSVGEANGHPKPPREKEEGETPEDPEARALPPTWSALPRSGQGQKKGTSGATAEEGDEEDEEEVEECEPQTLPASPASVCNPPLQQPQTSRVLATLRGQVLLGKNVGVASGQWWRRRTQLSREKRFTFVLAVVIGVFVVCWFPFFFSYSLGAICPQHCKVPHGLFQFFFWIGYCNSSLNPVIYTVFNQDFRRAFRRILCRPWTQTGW

Row | Compound | Kb [1] | Ki [2] | pA2 [3] | Kb [4] | pKi [5] | pKi (D(2) dopamine receptor) | pA2 [6] | Ki [7] | Ki (D(2) dopamine receptor)
1 | COc1cc2nc(N3CCN(C(=O)C4CCCO4)CC3)nc(N)c2cc1OC (racemic) [TERAZOSIN] | 20 nM | 2.51 nM | – | – | – | – | – | – | –
2 | COc1ccccc1N1CCN(CCCNc2ncccc2C(=O)NC(C)(C)C)CC1 | 1.26 nM | 1.58 nM | 8.7 | 10 nM | – | – | – | – | –
3 | Cc1ccccc1N1CCN(CCCNc2ncccc2C(=O)N(C)C)CC1 | 2 nM | 0.794 nM | – | 10 nM | – | – | – | – | –
4 | CC(C)(Cc1c[nH]c2ccc(Cl)cc12)NCCOc1ccccc1OCC1CC1 | 50.1 nM | 0.794 nM | – | – | – | – | – | – | –
5 | COc1ccccc1N1CCN(CCCNc2c(C)c(=O)n(C)c(=O)n2C)CC1 | 3.98 nM | 0.501 nM | – | – | – | – | – | – | –
6 | COc1ccccc1N1CCN(CCCNc2ccccc2C(=O)N(C)C)CC1 | 1 nM | 0.398 nM | – | 15.8 nM | – | – | – | – | –
7 | COc1cc(F)ccc1N1CCN(CCCNc2ncccc2C(=O)N(C)C)CC1 | 1.58 nM | – | – | 63.1 nM | 6.7 | 6.7 | 8.5 | – | –
8 | Cc1nn(C)c2ncc(C(=O)N(C)C)c(NCCCN3CCN(c4ccccc4OCC(F)(F)F)CC3)c12 | 0.501 nM | – | – | 126 nM | 7.5 | 8.1 | 9 | – | –
9 | CN(C)C(=O)c1cccnc1NCCCN1CCN(c2ccccc2-c2ccccc2)CC1 | 1.26 nM | – | – | 63.1 nM | – | – | – | 79.4 nM | 126 nM
10 | CN(C)C(=O)c1cccnc1N1CCC(NCCOc2ccccc2OCC(F)(F)F)CC1 | 1.58 nM | 1.58 nM | – | 63.1 nM | – | – | – | – | –
11 | CN(C)C(=O)c1cccnc1NCCCN1CCN(c2ccccc2)CC1 | 6.31 nM | 2 nM | – | 15.8 nM | – | – | – | – | –
12 | CN(C)C(=O)c1cccnc1NCCCN1CCN(c2ccccc2OCC2CC2)CC1 | 0.158 nM | 0.0794 nM | – | 10 nM | – | – | – | – | –
13 | COc1ccccc1N1CCN(CCCNc2nc(C)cc(C)c2C(N)=O)CC1 | 10 nM | 1.58 nM | – | 39.8 nM | – | – | – | – | –
14 | Cc1ccc(N(CC2=NCCN2)c2cccc(O)c2)cc1 [PHENTOLAMINE] | 6.31 nM | 0.794 nM | – | – | – | – | – | – | –
15 | COc1cc(F)ccc1N1CCN(CCCNc2c(C(=O)N(C)C)cnc3c2c(C)nn3C)CC1 | 1.26 nM | – | – | 316 nM | 6.5 | 6.4 | 9.3 | – | –
16 | COc1ccccc1N1CCN(CCCNc2ccncc2C(=O)N(C)C)CC1 | 12.6 nM | 0.794 nM | – | 50.1 nM | – | – | – | – | –
